ChEMBL document CHEMBL1134368, “Alpha(2) adrenoceptor agonists as potential analgesic agents. 3. Imidazolylmethylthiophenes” (J Med Chem, 2001)
The source made the active and inactive calls. No cut-off for these calls is given here.

Legend:
Mus musculus [1] = experiment: In vivo antinociceptive activity was determined by mouse abdominal irritant test (MAIT) in male pathogen free albino CD-1 mice; format: functional, Abdomen; design: concentration or dose not given beside the values
Summary of the method: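 Mice were dosed orally by gavage at several doses, with vehicle controls. Acetylcholine bromide was given at 5.5 mg/kg ip at set intervals later, and writhing was observed. Percent antinociception was calculated per dose from responders per group. ED50 and 95% confidence limits came from Litchfield-Wilcoxon probit analysis with a chi-square linearity test.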

Rattus norvegicus [2] = experiment: In vivo antinociceptive activity was determined using in rat abdominal irritant test (RAIT) assay; format: functional; settings: Abdomen
Mus musculus [3] = experiment: In vivo antinociceptive activity was determined by Mouse abdominal irritant test (MAIT)in male pathogen free albino CD-1 mice at 30 mg/kg; format: functional; settings: Abdomen
Summary of the method: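 Compound or vehicle was given to mice by oral gavage at 30 mg/kg. After set intervals, acetylcholine bromide was injected at 5.5 mg/kg ip. Percent inhibition was the percentage of responders per group.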

Rattus norvegicus [4] = species on record: Rattus norvegicus; experiment: QT interval was determined during cardiovascular test in normotensive male albino Long-Evans rat; format: functional, Heart; design: concentration or dose not given beside the values
Rattus norvegicus [5] = species on record: Rattus norvegicus; experiment: QT interval was determined during cardiovascular test in normotensive male albino Long-Evans rat; delta QT; format: functional, Heart
[6] = target: Adrenergic receptor alpha-2 (Rattus norvegicus) (UniProt P22086+P19328+P22909); experiment: compounds were tested for agonistic activity in Alpha2 Adrenoceptor in Rat abdominal irritant test (RAIT); format: functional; settings: Abdomen
Rattus norvegicus [7] = experiment: In vivo antinociceptive activity was determined using in Rat abdominal irritant test(RAIT) assay; IA=inactive; format: functional, organism-based; settings: Abdomen
Rattus norvegicus [8] = species on record: Rattus norvegicus; experiment: QT interval was determined during cardiovascular test in normotensive male albino Long-Evans rat;delta QT; format: functional, Heart
[9] = target: T1, Alpha-2C adrenergic receptor (Rattus norvegicus, UniProt P22086); experiment: In vitro binding affinity against alpha-2C adrenergic receptor of male Wistar rat
T1 sequence (P22086 whole entry): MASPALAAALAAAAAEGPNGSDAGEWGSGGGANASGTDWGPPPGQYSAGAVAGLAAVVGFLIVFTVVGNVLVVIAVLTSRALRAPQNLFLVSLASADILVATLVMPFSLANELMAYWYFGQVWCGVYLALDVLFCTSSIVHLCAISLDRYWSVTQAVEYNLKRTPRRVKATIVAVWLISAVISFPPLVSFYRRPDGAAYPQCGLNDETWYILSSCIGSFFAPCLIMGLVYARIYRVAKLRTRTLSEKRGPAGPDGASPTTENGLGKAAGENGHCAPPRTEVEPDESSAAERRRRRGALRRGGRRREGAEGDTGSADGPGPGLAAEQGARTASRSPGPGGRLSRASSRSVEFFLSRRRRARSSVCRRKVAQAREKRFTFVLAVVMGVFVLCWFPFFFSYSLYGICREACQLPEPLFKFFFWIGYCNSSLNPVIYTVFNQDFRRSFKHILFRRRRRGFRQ

Adrenergic receptor alpha-2 (Rattus norvegicus), sequence (P19328 whole entry, looked up, one chain of several): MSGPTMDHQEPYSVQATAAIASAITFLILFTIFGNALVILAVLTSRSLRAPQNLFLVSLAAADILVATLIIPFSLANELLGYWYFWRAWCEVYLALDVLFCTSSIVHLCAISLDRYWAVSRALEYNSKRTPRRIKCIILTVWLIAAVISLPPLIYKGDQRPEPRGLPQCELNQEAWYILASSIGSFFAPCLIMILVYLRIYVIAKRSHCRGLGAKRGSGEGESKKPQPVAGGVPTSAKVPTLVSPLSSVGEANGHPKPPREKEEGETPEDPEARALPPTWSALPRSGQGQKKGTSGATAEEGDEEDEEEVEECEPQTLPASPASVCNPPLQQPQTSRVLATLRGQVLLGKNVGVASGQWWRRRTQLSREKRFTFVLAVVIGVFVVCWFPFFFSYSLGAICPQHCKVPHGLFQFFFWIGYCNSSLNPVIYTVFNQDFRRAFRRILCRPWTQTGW
Adrenergic receptor alpha-2 (Rattus norvegicus), sequence (P22909 whole entry, looked up, one chain of several): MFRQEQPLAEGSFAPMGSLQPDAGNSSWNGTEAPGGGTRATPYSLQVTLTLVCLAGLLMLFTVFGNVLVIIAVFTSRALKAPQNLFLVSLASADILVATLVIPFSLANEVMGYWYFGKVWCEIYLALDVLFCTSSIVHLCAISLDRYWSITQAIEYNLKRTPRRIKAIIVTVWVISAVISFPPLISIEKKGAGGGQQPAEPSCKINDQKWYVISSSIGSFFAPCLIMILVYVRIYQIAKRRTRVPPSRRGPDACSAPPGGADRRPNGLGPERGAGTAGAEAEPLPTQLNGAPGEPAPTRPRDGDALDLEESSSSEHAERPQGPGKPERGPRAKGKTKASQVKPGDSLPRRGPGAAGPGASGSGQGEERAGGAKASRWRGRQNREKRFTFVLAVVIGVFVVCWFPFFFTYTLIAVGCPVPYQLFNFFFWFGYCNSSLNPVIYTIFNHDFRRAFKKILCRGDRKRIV

Structure (SMILES): Brc1csc(Cc2c[nH]cn2)c1Br.Cl
- Inhibition (Mus musculus [1]): 93%
- ED50 (Rattus norvegicus [2]): 7.1 mg/kg

Structure (SMILES): CC(c1c[nH]cn1)c1sccc1Br.Cl (stereo not given)
- Inhibition (Mus musculus [1]): 100%
- ED50 (Rattus norvegicus [2]): 0.97 mg/kg

Structure (SMILES): Brc1ccsc1Cc1c[nH]cn1.Cl
- inhibition in vivo at 30 mg/kg (Mus musculus [3]): 100%
- ED50 (Rattus norvegicus [2]): 2 mg/kg

Structure (SMILES): CCc1cscc1Cc1c[nH]cn1.O=C(O)/C=C/C(=O)O
- Inhibition (Mus musculus [1]): 100%
- ED50 (Rattus norvegicus [2]): 0.32 mg/kg
- Activity (Rattus norvegicus [4]): 48%

Structure (SMILES): Cc1sccc1Cc1c[nH]cn1.O=C(O)/C=C/C(=O)O
- Inhibition (Mus musculus [1]): 100%
- ED50 (Rattus norvegicus [2]): 0.89 mg/kg

Structure (SMILES): CCC(c1c[nH]cn1)c1cscc1C.O=C(O)/C=C/C(=O)O (stereo not given)
- Inhibition (Mus musculus [1]): 100%
- ED50 (Rattus norvegicus [2]): 2.6 mg/kg

Structure (SMILES): CC(C)c1cc(Cc2c[nH]cn2)c(C(C)C)s1.O=C(O)/C=C/C(=O)O
- Inhibition (Mus musculus [1]): 40%

Structure (SMILES): Cc1cccc([C@H](C)c2c[nH]cn2)c1C [DEXMEDETOMIDINE]
- ED50 (Rattus norvegicus [2]): 0.12 mg/kg

Structure (SMILES): Cc1ccsc1C(C)c1c[nH]cn1 (single isomer, unassigned; (+))
- ED50 (Rattus norvegicus [2]): 1.18 mg/kg
- Activity (Rattus norvegicus [5]): 24%

Structure (SMILES): COC(c1c[nH]cn1)c1cscc1C.O=C(O)/C=C/C(=O)O (stereo not given)
- Inhibition (Mus musculus [1]): 100%
- ED50 (Rattus norvegicus [2]): 4.4 mg/kg

Structure (SMILES): CC(c1c[nH]cn1)c1cscc1Br.O=C(O)/C=C/C(=O)O (stereo not given)
- Inhibition (Mus musculus [1]): 100%
- ED50 (Rattus norvegicus [2]): 0.31 mg/kg

Structure (SMILES): CCc1cc(Cc2c[nH]cn2)c(CC)s1.O=C(O)/C=C/C(=O)O
- Inhibition (Mus musculus [1]): 100%
- ED50 (Rattus norvegicus [2]): 0.31 mg/kg

Structure (SMILES): Brc1sccc1Cc1c[nH]cn1.O=C(O)/C=C/C(=O)O
- Inhibition (Mus musculus [1]): 100%
- ED50 [6]: 1.1 mg/kg

Structure (SMILES): CCC(c1c[nH]cn1)c1sccc1C.O=C(O)/C=C/C(=O)O (stereo not given)
- Inhibition (Mus musculus [1]): 100%
- IA (Rattus norvegicus [7]): inactive

Structure (SMILES): COC(c1c[nH]cn1)c1sccc1Br.O=C(O)/C=C/C(=O)O (stereo not given)
- Inhibition (Mus musculus [1]): 53%

Structure (SMILES): Cc1csc(Cc2c[nH]cn2)c1C.Cl
- inhibition in vivo at 30 mg/kg (Mus musculus [3]): 100%
- ED50 (Rattus norvegicus [2]): 4.7 mg/kg

Structure (SMILES): O=C(O)/C=C/C(=O)O.c1ccc2c(Cc3c[nH]cn3)csc2c1
- Inhibition (Mus musculus [1]): 0.441%
- ED50 (Rattus norvegicus [2]): 0.44 mg/kg

Structure (SMILES): CC(c1c[nH]cn1)c1sccc1Br (stereo not given)
- Activity (Rattus norvegicus [8]): 23%
- ED50 (Rattus norvegicus [2]): 0.97 mg/kg

Structure (SMILES): COC(c1c[nH]cn1)c1cscc1Br.O=C(O)/C=C/C(=O)O (stereo not given)
- Inhibition (Mus musculus [1]): 100%
- ED50 (Rattus norvegicus [2]): 3.6 mg/kg

Structure (SMILES): Brc1csc(Cc2c[nH]cn2)c1.Cl
- Inhibition (Mus musculus [1]): 80%
- ED50 (Rattus norvegicus [2]): 5.2 mg/kg
- Ki [9]: 1.4 nM

Structure (SMILES): O=C(O)/C=C/C(=O)O.c1nc(Cc2ccsc2)c[nH]1
- Inhibition (Mus musculus [1]): 100%
- ED50 (Rattus norvegicus [2]): 0.97 mg/kg

Structure (SMILES): Cc1cscc1C(C)c1c[nH]cn1.O=C(O)/C=C/C(=O)O (stereo not given)
- Inhibition (Mus musculus [1]): 100%
- ED50 (Rattus norvegicus [2]): 0.27 mg/kg

Structure (SMILES): CC(c1c[nH]cn1)c1scc(Br)c1Br.O=C(O)/C=C/C(=O)O (stereo not given)
- Inhibition (Mus musculus [1]): 80%

Structure (SMILES): Cc1ccc(Cc2c[nH]cn2)s1
- inhibition in vivo at 30 mg/kg (Mus musculus [3]): 33%

Structure (SMILES): CC(c1c[nH]cn1)c1cscc1Br (stereo not given)
- Activity (Rattus norvegicus [5]): 20%

Structure (SMILES): Cc1sccc1C(C)c1c[nH]cn1.O=C(O)/C=C/C(=O)O (stereo not given)
- Inhibition (Mus musculus [1]): 100%
- ED50 (Rattus norvegicus [2]): 1.6 mg/kg

Structure (SMILES): c1csc(Cc2c[nH]cn2)c1
- inhibition in vivo at 30 mg/kg (Mus musculus [3]): 60%

Structure (SMILES): Cc1ccsc1Cc1c[nH]cn1.Cl
- inhibition in vivo at 30 mg/kg (Mus musculus [3]): 100%
- ED50 (Rattus norvegicus [2]): 0.87 mg/kg
- Activity (Rattus norvegicus [5]): 22%

Structure (SMILES): Cc1ccsc1C(C)c1c[nH]cn1.Cl (stereo not given)
- Inhibition (Mus musculus [1]): 100%
- ED50 (Rattus norvegicus [2]): 2.2 mg/kg

Structure (SMILES): Cc1cc(Cc2c[nH]cn2)c(C)s1.O=C(O)/C=C/C(=O)O
- Inhibition (Mus musculus [1]): 100%
- ED50 (Rattus norvegicus [2]): 0.9 mg/kg

Structure (SMILES): Cc1csc(C(C)c2c[nH]cn2)c1C (stereo not given)
- IA (Rattus norvegicus [7]): inactive

Structure (SMILES): CCc1cscc1C(C)c1c[nH]cn1.O=C(O)/C=C/C(=O)O (stereo not given)
- Inhibition (Mus musculus [1]): 100%
- ED50 (Rattus norvegicus [2]): 0.48 mg/kg
- Activity (Rattus norvegicus [4]): 32%

Structure (SMILES): Cc1cscc1Cc1c[nH]cn1.O=C(O)/C=C/C(=O)O
- Inhibition (Mus musculus [1]): 100%
- ED50 (Rattus norvegicus [2]): 0.35 mg/kg
- Activity (Rattus norvegicus [4]): 34%

Structure (SMILES): Brc1cscc1Cc1c[nH]cn1.O=C(O)/C=C/C(=O)O
- Inhibition (Mus musculus [1]): 100%
- ED50 (Rattus norvegicus [2]): 0.38 mg/kg
- Activity (Rattus norvegicus [4]): 11%

Structure (SMILES): CCc1sccc1Cc1c[nH]cn1.O=C(O)/C=C/C(=O)O
- Inhibition (Mus musculus [1]): 100%
- ED50 (Rattus norvegicus [2]): 0.27 mg/kg
- Activity (Rattus norvegicus [4]): 28%

Structure (SMILES): Cl.c1ccc2sc(Cc3c[nH]cn3)cc2c1
- Inhibition (Mus musculus [1]): 20%

Structure (SMILES): Cc1csc(C)c1Cc1c[nH]cn1.O=C(O)/C=C/C(=O)O
- Inhibition (Mus musculus [1]): 100%

Structure (SMILES): Clc1cc(Cc2c[nH]cn2)c(Cl)s1.O=C(O)/C=C/C(=O)O
- Inhibition (Mus musculus [1]): 100%
- ED50 (Rattus norvegicus [2]): 3.2 mg/kg

Structure (SMILES): Cl.c1nc(Cc2cc3c(s2)CCCC3)c[nH]1
- Inhibition (Mus musculus [1]): 7%

Structure (SMILES): Cc1ccsc1C1(c2c[nH]cn2)CC1.O=C(O)/C=C/C(=O)O
- Inhibition (Mus musculus [1]): 40%
